As usually defined, the MIC is the lowest concentration that inhibits growth of the organism.

Converted amounts (≈) assume the structure as drawn. The source made the active and inactive calls. The calls are words filed in the database; no cut-off is given here. Some results are limits rather than exact numbers.

Data on eight compounds can be found in ChEMBL document CHEMBL3272149, “Synthesis and antibacterial activity of some derivatives of tolypomycinone. Relationship between structure and activity in ansamycins” (J Med Chem, 1977).

Data set [1] has as its system Staphylococcus aureus. The experiment in a line: Antibacterial activity against Staphylococcus aureus 209 P(FDA) assessed as inhibition of visible growth after 24 hrs by serial dilution method. The format is functional.
For another data set, the system named is Klebsiella pneumoniae. The experiment in a line: Antibacterial activity against Klebsiella pneumoniae Ottaviani assessed as inhibition of visible growth after 24 hrs by serial dilution method. The format is functional.
In data set [2] the test system is Staphylococcus aureus. The experiment in a line: Antibacterial activity against Staphylococcus aureus 209 P(FDA) assessed as inhibition of visible growth in simulated intestinal juice at pH 8.3 after 1 to 4 hrs by serial dilution method. The data set is classed as functional, organism-based. In outline:
(§1)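 Compound dissolved in simulated gastric juice (pH 1.3) or simulated intestinal juice (pH 8.3). Samples were withdrawn at 1, 2 and 4 h and assayed for residual inhibitory activity against Staphylococcus.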

Data set [3] relates to Staphylococcus aureus. The experiment in a line: Antibacterial activity against Staphylococcus aureus 209 P(FDA) assessed as inhibition of visible growth in simulated gastric juice at pH 1.3 after 1 to 4 hrs by serial dilution method. The format is functional, organism-based. In outline:
as §1

Data set [4] can be described thus: Stability in simulated gastric juice at pH 1.3. The data set is classed as ADME. Particulars: simulated gi fluid. In short, it runs like this: as §1
Data set [5] deals with Salmonella enterica subsp. enterica serovar Paratyphi B. The experiment in a line: Antibacterial activity against Salmonella paratyphi B 0248 K assessed as inhibition of visible growth after 24 hrs by serial dilution method. The format is functional. In outline: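 Broth tube serial dilution in Brain Heart Infusion medium; inoculum 10^6 cells/mL; incubation 24 h at 35 °C; MIC taken as the lowest antibiotic concentration that prevented visible growth.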

The nature of data set [6]: Stability in simulated intestinal juice at pH 8.3. The data set is classed as ADME. The conditions noted are these: simulated gi fluid. In outline:
as §1

The next data set relates to Escherichia coli. The experiment in a line: Antibacterial activity against Escherichia coli MC/35 assessed as inhibition of visible growth after 24 hrs by serial dilution method. The data set is classed as functional. The conditions noted are these: MC/35, 24 h.

As to `CO[C@H]1/C=C/O[C@@]2(C)Oc3c(C)c(O)c4c(c3C2=O)C(=O)C(NCCN2CCOCC2)=C(NC(=O)/C(C)=C\C(=O)[C@@H]2C[C@@H]2[C@H](O)[C@@H](C)[C@@H](O)[C@@H](C)[C@H](OC(C)=O)[C@@H]1C)C4=O`, the MIC with Staphylococcus aureus [1] was less than 0.005 µg/mL; with Klebsiella pneumoniae, 50 µg/mL (≈ 59.7 µM); in data set [5] it was 12 µg/mL (≈ 14.3 µM); in the data set on Escherichia coli, 12 µg/mL (≈ 14.3 µM). Moreover, the inhibition result in the data set with Staphylococcus aureus [2] and with Staphylococcus aureus [3] was “Active” each time. Besides, the Stability entry in data set [4] and in data set [6] was “Stable” in each case.

For the compound `CO[C@H]1/C=C/O[C@@]2(C)Oc3c(C)c(O)c4c(c3C2=O)C(=O)C(NCc2ccccn2)=C(NC(=O)/C(C)=C\C(=O)[C@@H]2C[C@@H]2[C@H](O)[C@@H](C)[C@@H](O)[C@@H](C)[C@H](OC(C)=O)[C@@H]1C)C4=O`, the MIC in the data set on Staphylococcus aureus [1] was less than 0.005 µg/mL; in the data set on Klebsiella pneumoniae it was 12 µg/mL (≈ 14.7 µM); in data set [5], 25 µg/mL (≈ 30.6 µM); in the data set on Escherichia coli, 6 µg/mL (≈ 7.35 µM).

For `CO[C@H]1/C=C/O[C@@]2(C)Oc3c(C)c(O)c4c(O)c(c(/C=N/N5CCN(C)CC5)c(O)c4c3C2=O)NC(=O)/C(C)=C\C=C\[C@H](C)[C@H](O)[C@@H](C)[C@@H](O)[C@@H](C)[C@H](OC(C)=O)[C@@H]1C` [RIFAMPIN], the MIC came out at 0.025 µg/mL (≈ 0.0304 µM) with Staphylococcus aureus [1], 25 µg/mL (≈ 30.4 µM) in the data set on Klebsiella pneumoniae, 12 µg/mL (≈ 14.6 µM) in data set [5] and 6 µg/mL (≈ 7.29 µM) in the data set with Escherichia coli.

With `CO[C@H]1/C=C/O[C@@]2(C)Oc3c(C)c(O)c4c(c3C2=O)C(=O)C(NCc2ccc(N(C)C)cc2)=C(NC(=O)/C(C)=C\C(=O)[C@@H]2C[C@@H]2[C@H](O)[C@@H](C)[C@@H](O)[C@@H](C)[C@H](OC(C)=O)[C@@H]1C)C4=O`, the minimum inhibitory concentration (MIC) with Staphylococcus aureus [1] is less than 0.005 µg/mL; in the data set on Klebsiella pneumoniae it was 12 µg/mL (≈ 14 µM); in data set [5], 12 µg/mL (≈ 14 µM); with Escherichia coli it was 23 µg/mL (≈ 26.8 µM).

Regarding `CO[C@H]1/C=C/O[C@@]2(C)Oc3c(C)c(O)c4c(c3C2=O)C(=O)C(N(C)C)=C(NC(=O)/C(C)=C\C(=O)[C@@H]2C[C@@H]2[C@H](O)[C@@H](C)[C@@H](O)[C@@H](C)[C@H](OC(C)=O)[C@@H]1C)C4=O`, the MIC was determined as 0.025 µg/mL (≈ 0.0332 µM) in the data set on Staphylococcus aureus [1], 100 µg/mL (≈ 133 µM) with Klebsiella pneumoniae, 100 µg/mL (≈ 133 µM) in data set [5] and 50 µg/mL (≈ 66.4 µM) with Escherichia coli.

Turning to `CO[C@H]1/C=C/O[C@@]2(C)Oc3c(C)c(O)c4c(c3C2=O)C(=O)C(NCc2ccc3c(c2)OCO3)=C(NC(=O)/C(C)=C\C(=O)[C@@H]2C[C@@H]2[C@H](O)[C@@H](C)[C@@H](O)[C@@H](C)[C@H](OC(C)=O)[C@@H]1C)C4=O`, the minimum inhibitory concentration (MIC) in the data set on Staphylococcus aureus [1] is less than 0.005 µg/mL; in the data set with Klebsiella pneumoniae it was greater than 100 µg/mL; in data set [5], 100 µg/mL (≈ 116 µM); in the data set with Escherichia coli, greater than 100 µg/mL.

For the compound `CO[C@H]1/C=C/O[C@@]2(C)Oc3c(C)c(O)c4c(c3C2=O)C(=O)C(NCCCN(C)C)=C(NC(=O)/C(C)=C\C(=O)[C@@H]2C[C@@H]2[C@H](O)[C@@H](C)[C@@H](O)[C@@H](C)[C@H](OC(C)=O)[C@@H]1C)C4=O`, the MIC in the data set on Staphylococcus aureus [1] was 0.025 µg/mL (≈ 0.0309 µM); with Klebsiella pneumoniae, 50 µg/mL (≈ 61.7 µM); in data set [5] it was 12 µg/mL (≈ 14.8 µM); in the data set on Escherichia coli, 12 µg/mL (≈ 14.8 µM).

As to `CO[C@H]1/C=C/O[C@@]2(C)Oc3c(C)c(O)c4c(c3C2=O)C(=O)C(NCc2ccncc2)=C(NC(=O)/C(C)=C\C(=O)[C@@H]2C[C@@H]2[C@H](O)[C@@H](C)[C@@H](O)[C@@H](C)[C@H](OC(C)=O)[C@@H]1C)C4=O`, the MIC in the data set on Staphylococcus aureus [1] was 0.005 µg/mL (≈ 0.00613 µM); in the data set with Klebsiella pneumoniae it was 100 µg/mL (≈ 123 µM); in data set [5], 12 µg/mL (≈ 14.7 µM); in the data set on Escherichia coli it was 25 µg/mL (≈ 30.6 µM).
